ChEMBL document CHEMBL4414566, “Cytotoxicity and Anti-inflammatory Properties of Apigenin-Derived Isolaxifolin” (J Nat Prod, 2019)
Activity calls are given as the source filed them. The calls are words filed in the database; no cut-off is given here.

Columns and labels:
MDA-MB-231 [1] = assay: Induction of cell cycle arrest in human MDA-MB-231 cells assessed as accumulation of cells at S phase at 8.6 uM incubated for 48 hrs by PI/RNase staining based flow cytometric analysis (reference value: 39.2%); format: functional
Outline: (§1)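 Cell-cycle analysis: MDA-MB-231 cells were preincubated 24 h, then treated with 8.6, 12.4 or 17.3 μM for 48 h. Cells were pelleted, fixed in 75% ethanol at −20 °C overnight, and stained with PI/RNase for 15 min in the dark at ambient temperature. About 10 000 cells per well were analyzed by flow cytometry for DNA content.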

MDA-MB-231 [2] = assay: Induction of apoptosis in human MDA-MB-231 cells assessed as viable cells at 17.3 uM incubated for 48 hrs by annexin V-FITC/PI based flow cytometric analysis (Rvb= 96.21%); format: functional; conditions: MDA-MB-231, 48 h, read-out: Activity
MDA-MB-231 [3] = assay: Induction of apoptosis in human MDA-MB-231 cells assessed as late apoptotic cells at 8.6 uM incubated for 48 hrs by annexin V-FITC/PI based flow cytometric analysis (Rvb= 2.82%); format: functional
MDA-MB-231 [4] = assay: Induction of cell cycle arrest in human MDA-MB-231 cells assessed as accumulation of cells at G2/M phase at 8.6 uM incubated for 48 hrs by PI/RNase staining based flow cytometric analysis (reference value: 10.4%); format: functional; outline: as §1
MDA-MB-231 [5] = assay: Induction of apoptosis in human MDA-MB-231 cells assessed as increase in late apoptotic cells population incubated for 48 hrs by annexin V-FITC/PI based flow cytometric analysis; format: functional, cell-based
MDA-MB-231 [6] = assay: Induction of mitochondrial membrane potential loss in human MDA-MB-231 cells assessed as cell population with intact mitochondrial membrane potential by measuring red fluorescence at 8.6 uM incubated for 48 hrs by JC1 staining based flow cytometric analysis (reference value: 92.04%); format: functional
Outline: (§2)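 MDA-MB-231 cells in DMEM/10% FBS exposed 48 h to 0, 8.6, 12.4 or 17.3 μM. Harvested cells stained with JC-1 for 15 min in the dark, then analysed by flow cytometry. Excitation 488 nm; green emission read at 525 nm, red at 590 nm. Output given as percent green-to-red fluorescence intensity ratio. Triplicate, mean ± SD.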

RAW264.7 [7] = assay: Antiinflammatory activity in mouse RAW264.7 cells assessed as reduction in LPS-induced TNFalpha production at 0.8 to 3.1 uM preincubated with LPS for 24 hrs followed by compound addition and measured after 24 hrs by ELISA; format: functional, cell-based
Outline: (§3)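 Murine RAW 264.7 macrophages, 1 × 10^5/well, 4 h settling, then LPS (1.0 μg/mL) for 24 h. Medium was swapped for test solutions (0.8–3.1 μM or 2.3–9.2 μM), or DXM 254.8 μM as positive control, for another 24 h. Secreted NO was measured by Griess assay; TNF-α and IL-6 by ELISA. Run in triplicate, mean ± SD.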

MDA-MB-231 [8] = assay: Induction of apoptosis in human MDA-MB-231 cells assessed as necrotic cells at 8.6 uM incubated for 48 hrs by annexin V-FITC/PI based flow cytometric analysis (Rvb= 0.74%); format: functional
MDA-MB-231 [9] = assay: Induction of cell cycle arrest in human MDA-MB-231 cells assessed as accumulation of cells at G2/M phase at 17.3 uM incubated for 48 hrs by PI/RNase staining based flow cytometric analysis (reference value: 10.4%); format: functional; outline: as §1
HepG2 = assay: Antiproliferative activity against human HepG2 cells assessed as cell viability at 24.7 uM incubated for 48 hrs by methylene blue assay relative to control; format: functional; conditions: HepG2, 48 h, read-out: Activity
Outline: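 MDA-MB-231, MCF-7, HepG2 and LNCaP cells were grown in DMEM; HCT-116 and LO-2 in RPMI-1640; all with 10% FBS at 37 °C, 5% CO2. Cells seeded at 1.5 × 10^5 cells/mL and incubated overnight (~12 h), then exposed to 6.2–30.9 μM or 23.1–185.0 μM (final DMSO <0.1%) for 48 h. Read by methylene blue staining; viability = Abs treated/Abs untreated × 100%, triplicate.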

[10] = Cytotoxicity against mouse RAW264.7 cells assessed as reduction in cell viability incubated for 24 hrs by MTT assay; format: cell-based; conditions: read-out: MNCC
Outline: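 MTT viability assay: RAW 264.7 cells seeded at 2.5 × 10^4 cells/well, cultured 12 h, then given five concentrations from serial dilution (up to 6.2 or 9.2 μM; final DMSO <1%) for 24 h. Viability was calculated relative to untreated blank control; n = 3, mean ± SD.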

MDA-MB-231 [11] = assay: Induction of mitochondrial membrane potential loss in human MDA-MB-231 cells assessed as cell population with intact mitochondrial membrane potential by measuring red fluorescence at 12.4 uM incubated for 48 hrs by JC1 staining based flow cytometric analysis (reference value: 92.04%); format: functional; outline: as §2
MDA-MB-231 [12] = assay: Induction of apoptosis in human MDA-MB-231 cells assessed as early apoptotic cells at 8.6 uM incubated for 48 hrs by annexin V-FITC/PI based flow cytometric analysis (Rvb= 0.24%); format: functional
RAW264.7 [13] = assay: Antiinflammatory activity against LPS-activated mouse RAW264.7 cells assessed as reduction in TNFalpha mRNA expression at 3.1 uM preincubated with LPS for 24 hrs followed by compound addition and measured after 24 hrs by qRT-PCR analysis; format: functional, cell-based
Outline: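 RAW 264.7 cells (DMEM, 10% FBS, 37 °C, 5% CO2) seeded at 1 × 10^5/well and held 4 h. LPS 1.0 μg/mL was added for 24 h, then medium was replaced with test agent (0.8, 1.6, 3.1 μM or 2.3, 4.6, 9.2 μM) for 24 h. TNF-α and IL-6 transcripts were quantified by real-time qPCR against GAPDH. Triplicates, mean ± SD.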

MDA-MB-231 [14] = assay: Induction of apoptosis in human MDA-MB-231 cells assessed as viable cells at 12.4 uM incubated for 48 hrs by annexin V-FITC/PI based flow cytometric analysis (Rvb= 96.21%); format: functional; conditions: MDA-MB-231, 48 h, read-out: Activity
RAW264.7 [15] = assay: Antiinflammatory activity in mouse RAW264.7 cells assessed as inhibition of LPS-induced NO production at 0.8 to 3.1 uM measured after 24 hrs by griess reagent based assay; format: functional, cell-based; outline: as §3
RAW264.7 [16] = assay: Antiinflammatory activity in mouse RAW264.7 cells assessed as reduction in LPS-induced IL6 production at 0.8 to 3.1 uM preincubated with LPS for 24 hrs followed by compound addition and measured after 24 hrs by ELISA; format: functional, cell-based; outline: as §3
MDA-MB-231 [17] = assay: Induction of mitochondrial membrane potential loss in human MDA-MB-231 cells cell population with mitochondrial membrane potential collapse by measuring green fluorescence at 17.3 uM incubated for 48 hrs by JC1 staining based flow cytometric analysis (reference value: 7.96%); format: functional; outline: as §2
MDA-MB-231 [18] = assay: Induction of apoptosis in human MDA-MB-231 cells assessed as early apoptotic cells at 17.3 uM incubated for 48 hrs by annexin V-FITC/PI based flow cytometric analysis (Rvb= 0.24%); format: functional
MDA-MB-231 [19] = assay: Induction of apoptosis in human MDA-MB-231 cells assessed as late apoptotic cells at 12.4 uM incubated for 48 hrs by annexin V-FITC/PI based flow cytometric analysis (Rvb= 2.82%); format: functional

CC(C)=CCc1c2c(c(O)c3c(=O)cc(-c4ccc(O)cc4)oc13)C=CC(C)(C)O2 [LAXIFOLIN]
Activity (MDA-MB-231 [1]): 29.5% | viability at 17.3 µM (MDA-MB-231 [2]): 68.9% | Activity (MDA-MB-231 [3]): 9.8% | Activity (MDA-MB-231 [4]): 11% | Activity (MDA-MB-231 [5]): Dose-dependent effect | Activity (MDA-MB-231 [6]): 83.51% | Activity (RAW264.7 [7]): Active | Activity (MDA-MB-231 [8]): 1.04% | Activity (MDA-MB-231 [9]): 9.87% | viability at 24.7 µM (HepG2): 20% | MNTC at 24 h [10]: 3.1 µM | Activity (MDA-MB-231 [11]): 84.3% | Activity (MDA-MB-231 [12]): 0.87% | Activity (RAW264.7 [13]): Active | viability at 12.4 µM (MDA-MB-231 [14]): 85.3% | inhibition (RAW264.7 [15]): Active | Activity (RAW264.7 [16]): Active | Activity (MDA-MB-231 [17]): 26.75% | Activity (MDA-MB-231 [18]): 0.96% | Activity (MDA-MB-231 [19]): 12.89%
